# From ChEMBL document CHEMBL2057168, “(1aR,5aR)1a,3,5,5a-Tetrahydro-1H-2,3-diaza-cyclopropa[a]pentalene-4-carboxylic acid (MK-1903): a potent GPR109a agonist that lowers free fatty acids in humans” (J Med Chem, 2012)
# Activity calls are given as the source filed them. The rule behind the calls is not given here.
# Key:
# [1] = Cmin in human at 150 mg, po BID administered on day 1 followed by 2-day wash out period after which dosing continued up to day 11 measured on day 11 at 12 hrs; assay type: ADME, organism-based; conditions: in vivo, read-out: Cmin
# Outline: (§1)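 Healthy male volunteers took part in a double-blind, randomized, placebo-controlled dose-escalation study, with cohorts of 8 (6 on drug, 2 on placebo). Each subject got an oral dose on day 1, then a 2-day washout, then dosing on days 4–11. The 200 mg qd group was titrated over days 1–4. Venous plasma was sampled predose and 0.5–12 h postdose on days 1, 4 and 11, and predose on days 5–10 for troughs.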
# [2] = Cmax in human at 150 mg, po TID administered on day 1 followed by 2-days wash out period after which dosing continued up to day 11 measured on day 11; assay type: ADME, organism-based; parameters: dose 150 mg, route oral; conditions: in vivo; outline: as §1
# [3] = Tmax in human at 150 mg, po TID administered on day 1 followed by 2-days wash out period after which dosing continued up to day 11 measured on day 4; assay type: ADME, organism-based; conditions: in vivo
# Outline: (§2)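 Double-blind, placebo-controlled, randomized multiple oral dose study in healthy male volunteers (cohorts of eight; six active, two placebo). Dose given on day 1, then a two-day washout, then dosing days 4–11; for the QD arm, subjects were titrated over days 1–4. Venous plasma sampled predose and 0.5, 1, 1.5, 2, 4, 6, 8, 10, 12 h postdose on days 1, 4 and 11. Tmax reported as median (min–max).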
# [4] = Cmin in human at 150 mg, po TID administered on day 1 followed by 2-days wash out period after which dosing continued up to day 11 measured on day 1 at 8 hrs; assay type: ADME, organism-based; conditions: in vivo, read-out: Cmin; outline: as §1
# [5] = AUC (0 to 12 hrs) in human at 100 mg, po BID administered on day 1 followed by 2-day wash out period after which dosing continued up to day 11 measured on day 1; assay type: ADME, organism-based; parameters: dose 100 mg, time < 12 hr, route oral; conditions: plasma
# Outline: (§3)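 Double-blind, placebo-controlled, randomized dose-escalation study in healthy male volunteers, six cohorts of eight (six active, two placebo). Oral dose on day 1, two-day washout, then dosing days 4–11; the 200 mg qd cohort was titrated over days 1–4. Venous blood taken predose and at 0.5–12 h on days 1, 4 and 11; plasma drug measured. τ 12 h (bid), 24 h (qd), 8 h (tid), 6 h (qid).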
# [6] = AUC (0 to 12 hrs) in human at 100 mg, po BID administered on day 1 followed by 2-day wash out period after which dosing continued up to day 11 measured on day 11; assay type: ADME, organism-based; parameters: time < 12 hr, dose 100 mg, route oral; conditions: plasma; outline: as §3
# [7] = Cmin in human at titreated dose from day 1 to 4 followed by 200 mg, po QD administered up to day 11 measured on day 4 at 12 hrs; assay type: ADME, organism-based; conditions: in vivo, read-out: Cmin; outline: as §1
# [8] = Volume of distribution in mouse; assay type: ADME, organism-based; conditions: in vivo
# [9] = Apparent half life in human at 150 mg, po TID administered on day 1 followed by 2-day wash out period after which dosing continued up to day 11 measured on day 11; assay type: ADME, organism-based; conditions: in vivo, read-out: t1/2(app) (converted); outline: as §3
# [10] = target: Hydroxycarboxylic acid receptor 3 (Homo sapiens) (UniProt P49019); experiment: Agonist activity at human GPR109b assessed as decrease in forskolin-stimulated cAMP production by HTRF assay; assay type: functional
# Sequence of Hydroxycarboxylic acid receptor 3 (Homo sapiens) (P49019 whole entry): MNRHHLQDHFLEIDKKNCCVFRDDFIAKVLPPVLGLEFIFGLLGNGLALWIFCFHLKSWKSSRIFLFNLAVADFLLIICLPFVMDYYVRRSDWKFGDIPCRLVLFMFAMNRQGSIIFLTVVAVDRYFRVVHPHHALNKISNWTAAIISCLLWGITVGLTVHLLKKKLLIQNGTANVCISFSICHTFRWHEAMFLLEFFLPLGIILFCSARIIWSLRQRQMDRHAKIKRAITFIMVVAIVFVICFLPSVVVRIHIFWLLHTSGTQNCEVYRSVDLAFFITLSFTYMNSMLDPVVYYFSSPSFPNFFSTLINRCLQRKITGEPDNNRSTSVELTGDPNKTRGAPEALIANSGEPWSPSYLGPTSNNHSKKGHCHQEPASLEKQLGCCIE
# [11] = Volume of distribution in dog; assay type: ADME, organism-based, Canis lupus familiaris; conditions: in vivo
# Cytochrome P450 2C8 = target: T1, Cytochrome P450 2C8 (Homo sapiens, UniProt P10632); experiment: Activity at CYP2C8; assay type: ADME
# T1 sequence (P10632 whole entry): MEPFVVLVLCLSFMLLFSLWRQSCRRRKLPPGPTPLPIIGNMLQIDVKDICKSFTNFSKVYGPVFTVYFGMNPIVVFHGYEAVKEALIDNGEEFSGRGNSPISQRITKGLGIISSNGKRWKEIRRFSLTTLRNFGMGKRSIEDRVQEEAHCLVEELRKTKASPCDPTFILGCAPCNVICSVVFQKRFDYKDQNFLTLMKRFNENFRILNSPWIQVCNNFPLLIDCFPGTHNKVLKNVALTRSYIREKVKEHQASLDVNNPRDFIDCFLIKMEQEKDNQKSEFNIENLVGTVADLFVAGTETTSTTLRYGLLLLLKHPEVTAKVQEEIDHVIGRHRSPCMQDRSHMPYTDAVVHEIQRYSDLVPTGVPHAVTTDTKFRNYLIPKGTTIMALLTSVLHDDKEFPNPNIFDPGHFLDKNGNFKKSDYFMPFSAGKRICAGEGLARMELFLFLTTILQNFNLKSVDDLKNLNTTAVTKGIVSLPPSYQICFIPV
# [12] = Tmax in human at 100 mg, po BID administered on day 1 followed by 2-day wash out period after which dosing continued up to day 11 measured on day 11; assay type: ADME, organism-based; conditions: in vivo; outline: as §2
# [13] = Tmax in human at 100 mg, po BID administered on day 1 followed by 2-day wash out period after which dosing continued up to day 11 measured on day 4; assay type: ADME, organism-based; conditions: in vivo; outline: as §2
# Cytochrome P450 2D6 = Cytochrome P450 2D6 (Homo sapiens, UniProt P10635); experiment: Activity at CYP2D6; assay type: ADME
# Sequence of Cytochrome P450 2D6 (P10635 whole entry): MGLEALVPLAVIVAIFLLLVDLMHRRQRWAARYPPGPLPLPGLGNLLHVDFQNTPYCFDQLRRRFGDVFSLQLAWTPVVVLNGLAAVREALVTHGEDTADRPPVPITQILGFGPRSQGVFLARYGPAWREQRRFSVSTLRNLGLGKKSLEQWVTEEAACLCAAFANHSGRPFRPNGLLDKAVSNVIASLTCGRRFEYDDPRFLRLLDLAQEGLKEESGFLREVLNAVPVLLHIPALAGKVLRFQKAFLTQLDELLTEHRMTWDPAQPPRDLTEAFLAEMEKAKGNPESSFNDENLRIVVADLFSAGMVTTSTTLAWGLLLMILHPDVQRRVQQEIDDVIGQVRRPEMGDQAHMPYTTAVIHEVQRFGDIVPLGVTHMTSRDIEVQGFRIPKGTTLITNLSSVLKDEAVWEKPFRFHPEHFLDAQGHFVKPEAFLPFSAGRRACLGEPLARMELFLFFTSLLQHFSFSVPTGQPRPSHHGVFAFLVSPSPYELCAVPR
# [14] = Tmax in human at 175 mg, po QID administered on day 1 followed by 2-days wash out period after which dosing continued up to day 11 measured on day 4; assay type: ADME, organism-based; conditions: in vivo; outline: as §2
# Mus musculus = experiment: Toxicity in C57/Bl6 mouse assessed as increase in cutaneous blood flow in ear at 100 mg/kg, ip after 5 mins relative to vehicle treated control by laser doppler flowmetry; assay type: organism-based; parameters: dose 100 mg/kg, route intraperitoneal; conditions: in vivo
# Outline: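 Male C57/Bl6 mice (8–10 weeks, ~25 g) anesthetized with Nembutal ip (80 mg/10 mL/kg). Ear perfusion recorded by laser Doppler imaging: 3 min baseline, then vehicle (PBS, 40% HPBCD or 0.5% methylcellulose) or compound given ip at 5 mL/kg through a preinserted syringe, with readings for ~15 min. Expressed as % change of perfusion over baseline.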
# [15] = Terminal half life in dog; assay type: ADME, organism-based, Canis lupus familiaris; conditions: in vivo, read-out: beta t1/2 (converted)
# Rhesus monkey = experiment: Dose normalized Cmax in po dosed rhesus monkey; assay type: ADME, organism-based, Macaca mulatta; conditions: in vivo
# Homo sapiens [16] = experiment: Toxicity in human assessed as occurrence of flushing at 5 to 200 mg, po administered as single dose; assay type: organism-based; conditions: in vivo
# Rattus norvegicus = experiment: Dose normalized Cmax in Sprague-Dawley rat at 10 mg/kg, po; assay type: ADME, organism-based; parameters: dose 10 mg/kg, route oral; conditions: in vivo
# Outline: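 Male Sprague-Dawley rats were dosed at 10 mg/kg po or 2 mg/kg iv in 80% PEG400/20% phosphate-buffered saline, fasted overnight before the oral dose. Jugular blood was sampled serially from 0.25 to 21 h over 24 h, and heparinized plasma was prepared. Drug was assayed by HPLC/MS/MS (quantitation range 1–2000 ng/mL).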
# [17] = Plasma clearance in dog; assay type: ADME, organism-based, Canis lupus familiaris
# [18] = AUC (0 to 6 hrs) in human at 175 mg, po QID administered on day 1 followed by 2-days wash out period after which dosing continued up to day 11 measured on day 11; assay type: ADME, organism-based; parameters: time < 6 hr, dose 175 mg, route oral; conditions: plasma; outline: as §3
# Homo sapiens [19] = experiment: Antidyslipidemic activity in human assessed as decrease in free fatty acid level 175 mg, po QID administered on day 1 followed by 2-days wash out period after which dosing continued up to day 11 measured on day 4 and 11; assay type: functional, organism-based
# Outline: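 Healthy male volunteers in a randomized, double-blind, placebo-controlled multiple-dose study, six active and two placebo subjects per cohort. Oral dosing on day 1, two-day washout, then days 4–11, with titration over days 1–4 for the qd arm.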
compound,measurement,setting,value
O=C(O)c1n[nH]c2c1C[C@H]1C[C@@H]21,concentration at 12 h,[1],0.208 nM
same,Cmax,[2],44.9 nM
same,Tmax,[3],0.5 h
same,concentration at 8 h,[4],0.869 nM
same,AUC at 12 h,[5],0.0728 µM·h
same,AUC at 12 h,[6],0.0611 µM·h
same,concentration at 12 h,[7],0.244 nM
same,Vd,[8],0.75 L/kg
same,half-life,[9],11 h
same,Activity,[10],inactive
same,Vd,[11],0.41 L/kg
same,Activity,Cytochrome P450 2C8,Not Active
same,Tmax,[12],0.5 h
same,Tmax,[13],1 h
same,Activity,Cytochrome P450 2D6,Not Active
same,Tmax,[14],1 h
same,Activity,Mus musculus,30%
same,half-life,[15],3.4 h
same,Cmax/dose,Rhesus monkey,5.1 µM·kg/mg
same,Activity,Homo sapiens [16],Toxic
same,Cmax/dose,Rattus norvegicus,3.7 µM·kg/mg
same,clearance,[17],3.1 mL/min/kg
same,AUC at 6 h,[18],0.123 µM·h
same,Activity,Homo sapiens [19],Active
